Experimental data from ChEMBL document CHEMBL3271935, “Synthesis and biological activity of some broad-spectrum N-acylphenyglycine cephalosporins” (1977).
Converted amounts (≈) assume the structure as drawn.

Tests used:
Klebsiella pneumoniae = assay: Antibacterial activity against Klebsiella pneumoniae 4200 assessed as growth inhibition by two-fold agar dilution method; assay type: functional
Summary of the method: (§1)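 MIC (μg/mL) by twofold agar dilution on Trypticase soy agar buffered to pH 6.0.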

Pseudomonas aeruginosa [1] = assay: Antibacterial activity against Pseudomonas aeruginosa HH 63 assessed as growth inhibition by two-fold agar dilution method; assay type: functional; summary of the method: as §1
Salmonella paratyphi = assay: Antibacterial activity against Salmonella paratyphi ATCC 12176 assessed as growth inhibition by two-fold agar dilution method; assay type: functional, Salmonella enterica subsp. enterica serovar Paratyphi A; details: Salmonella enterica
Summary of the method: (§2)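 Twofold agar dilution on Trypticase soy agar buffered to pH 6.0. MIC reported in μg/mL.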

Morganella morganii = assay: Antibacterial activity against indole positive Proteus morganii 179 assessed as growth inhibition by two-fold agar dilution method; assay type: functional; summary of the method: as §1
Escherichia coli [2] = assay: Antibacterial activity against Escherichia coli 12140 assessed as growth inhibition by two-fold agar dilution method; assay type: functional; summary of the method: as §1
Escherichia coli [3] = assay: Antibacterial activity against Escherichia coli 12140 infected in sc dosed mouse administered at 1 to 5 hrs measured for 3 days; assay type: functional; details: Escherichia coli, 12140, sc; read-out: PD50
Summary of the method: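 Mice infected intraperitoneally with about 2×10^3 organisms per mouse of E. coli 12140 culture diluted in 5% hog gastric mucin, giving uniformly lethal infection. Fourfold dilutions given subcutaneously in equally divided portions at 1 and 5 h postinfection, five groups per compound. Survivors observed 3 days. PD50 is total dose (mg/kg) protecting 50%, calculated by Litchfield–Wilcoxon method.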

Klebsiella aerogenes = assay: Antibacterial activity against Enterobacter aerogenes ATCC 13048 assessed as growth inhibition by two-fold agar dilution method; assay type: functional; summary of the method: as §1
Staphylococcus aureus = assay: Antibacterial activity against penicillin G resistant Staphylococcus aureus HH 127 assessed as growth inhibition by two-fold agar dilution method; assay type: functional; summary of the method: as §2
Pseudomonas aeruginosa [4] = assay: Antibacterial activity against Pseudomonas aeruginosa 1504 assessed as growth inhibition; assay type: functional
Summary of the method: (§3)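 Broth MIC by the standard microtiter technique in unbuffered Mueller-Hinton broth.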

Pseudomonas aeruginosa [5] = assay: Antibacterial activity against Pseudomonas aeruginosa 647 assessed as growth inhibition; assay type: functional; summary of the method: as §3
Pseudomonas aeruginosa [6] = assay: Antibacterial activity against Pseudomonas aeruginosa 864 assessed as growth inhibition; assay type: functional; summary of the method: as §3
Pseudomonas aeruginosa [7] = assay: Antibacterial activity against Pseudomonas aeruginosa 1042 assessed as growth inhibition; assay type: functional; summary of the method: as §3
Pseudomonas aeruginosa [8] = assay: Antibacterial activity against Pseudomonas aeruginosa 1106 assessed as growth inhibition; assay type: functional; summary of the method: as §3
Pseudomonas aeruginosa [9] = assay: Antibacterial activity against Pseudomonas aeruginosa 219 assessed as growth inhibition; assay type: functional; summary of the method: as §3
Pseudomonas aeruginosa [10] = assay: Antibacterial activity against Pseudomonas aeruginosa 1063 assessed as growth inhibition; assay type: functional; summary of the method: as §3
Pseudomonas aeruginosa [11] = assay: Antibacterial activity against Pseudomonas aeruginosa 1062 assessed as growth inhibition; assay type: functional; summary of the method: as §3

SMILES | MIC (Klebsiella pneumoniae) [µg/mL] | MIC (Pseudomonas aeruginosa [1]) [µg/mL] | MIC (Salmonella paratyphi) [µg/mL] | MIC (Morganella morganii) [µg/mL] | MIC (Escherichia coli [2]) [µg/mL] | ED50 (Escherichia coli [3]) [mg/kg] | MIC (Klebsiella aerogenes) [µg/mL] | MIC (Staphylococcus aureus) [µg/mL] | MIC (Pseudomonas aeruginosa [4]) [µg/mL] | MIC (Pseudomonas aeruginosa [5]) [µg/mL] | MIC (Pseudomonas aeruginosa [6]) [µg/mL] | MIC (Pseudomonas aeruginosa [7]) [µg/mL] | MIC (Pseudomonas aeruginosa [8]) [µg/mL] | MIC (Pseudomonas aeruginosa [9]) [µg/mL] | MIC (Pseudomonas aeruginosa [10]) [µg/mL] | MIC (Pseudomonas aeruginosa [11]) [µg/mL]
CC(=O)OCC1=C(C(=O)[O-])N2C(=O)[C@@H](NC(=O)C(NC(=O)CCCC(=O)[O-])c3ccccc3)[C@H]2SC1.[Na+].[Na+] (stereo partly drawn) | 25 | > 200 | 25 | > 200 | 50 | 100 | 100 | 6.3 |  |  |  |  |  |  |  | 
CC(=O)OCC1=C(C(=O)O)N2C(=O)[C@@H](NC(=O)C(NC(=O)CSCC(=O)O)c3ccccc3)[C@H]2SC1 (stereo partly drawn) | 6.3 (≈ 11.7 µM) | > 200 | 6.3 (≈ 11.7 µM) | 12.5 (≈ 23.3 µM) | 12.5 (≈ 23.3 µM) | 64 | 25 (≈ 46.5 µM) | 3.1 (≈ 5.77 µM) |  |  |  |  |  |  |  | 
CC(=O)OCC1=C(C(=O)[O-])N2C(=O)[C@@H](NC(=O)C(NC(=O)COCC(=O)[O-])c3ccccc3)[C@H]2SC1.[Na+].[Na+] (stereo partly drawn) | 3.1 | > 200 | 12.5 | 12.5 | 6.3 | 21.5 | 12.5 | 3.1 |  |  |  |  |  |  |  | 
CC(=O)OCC1=C(C(=O)[O-])N2C(=O)[C@@H](NC(=O)C(NC(=O)C3CCC(C(=O)[O-])O3)c3ccccc3)[C@H]2SC1.[Na+].[Na+] (stereo partly drawn) | 6.3 | 200 | 12.5 | 50 | 12.5 | 140 | 25 | 6.3 |  |  |  |  |  |  |  | 
Cn1nnnc1SCC1=C(C(=O)[O-])N2C(=O)[C@@H](NC(=O)C(NC(=O)CCCC(=O)[O-])c3ccccc3)[C@H]2SC1.[Na+].[Na+] (stereo partly drawn) | 6.3 | > 200 | 6.3 | 12.5 | 12.5 | 100 | 25 | 3.1 | > 500 | > 500 | > 500 | > 500 | > 500 | > 500 | > 500 | > 500
Cn1nnnc1SCC1=C(C(=O)[O-])N2C(=O)[C@@H](NC(=O)C(NC(=O)CSCC(=O)[O-])c3ccccc3)[C@H]2SC1.[Na+].[Na+] (stereo partly drawn) | 3.1 | > 200 | 3.1 | 1.6 | 6.3 | 50 | 3.1 | 3.1 | 500 | > 500 | > 500 | > 500 | > 500 | 500 | > 500 | 500
Cn1nnnc1SCC1=C(C(=O)[O-])N2C(=O)[C@@H](NC(=O)C(NC(=O)COCC(=O)[O-])c3ccccc3)[C@H]2SC1.[Na+].[Na+] (stereo partly drawn) | 0.8 | 200 | 1.6 | 0.4 | 1.6 | 8.7 | 3.1 | 3.1 | 125 | 125 | 500 | 250 | 500 | 125 | 500 | 250
Cn1nnnc1SCC1=C(C(=O)O)N2C(=O)[C@@H](NC(=O)C(N)c3ccccc3)[C@H]2SC1 (stereo partly drawn) | 1.6 (≈ 3.47 µM) | > 200 | 1.6 (≈ 3.47 µM) | 6.3 (≈ 13.7 µM) | 3.1 (≈ 6.72 µM) | 1.4 | 1.6 (≈ 3.47 µM) | 3.1 (≈ 6.72 µM) |  |  |  |  |  |  |  | 
CC(=O)OCC1=C(C(=O)[O-])N2C(=O)[C@@H](NC(=O)C(NC(=O)[C@H]3C[C@H]3C(=O)[O-])c3ccccc3)[C@H]2SC1.[Na+].[Na+] (mixture of isomers) | 3.1 | > 200 | 6.3 | 12.5 | 12.5 | 25 | 12.5 | 6.3 |  |  |  |  |  |  |  | 
CC(=O)OCC1=C(C(=O)[O-])N2C(=O)[C@@H](NC(=O)C(NC(=O)C3CO3)c3ccccc3)[C@H]2SC1.[Na+] (mixture of isomers) | 12.5 | > 200 | 12.5 | 25 | 25 | 100 | 25 | 1.6 |  |  |  |  |  |  |  | 
Cn1nnnc1SCC1=C(C(=O)[O-])N2C(=O)[C@@H](NC(=O)C(NC(=O)[C@H]3C[C@H]3C(=O)[O-])c3ccccc3)[C@H]2SC1.[Na+].[Na+] (mixture of isomers) | 3.1 | 200 | 3.1 | 6.3 | 6.3 | 25 | 6.3 | 6.3 | 125 | 125 | 500 | 250 | > 500 | 125 | 500 | 250
Cn1nnnc1SCC1=C(C(=O)[O-])N2C(=O)[C@@H](NC(=O)C(NC(=O)C3OC3C(=O)[O-])c3ccccc3)[C@H]2SC1.[Na+].[Na+] (mixture of isomers) | 0.8 | 50 | 1.6 | 0.4 | 0.8 | 7 | 1.6 | 6.3 | 63 | 63 | 500 | 63 | 500 | 125 | 500 | 63
Cn1nnnc1SCC1=C(C(=O)[O-])N2C(=O)[C@@H](NC(=O)C(NC(=O)[C@@H]3O[C@@H]3C(=O)[O-])c3ccccc3)[C@H]2SC1.[Na+].[Na+] (mixture of isomers) | 3.1 | 200 | 6.3 | 3.1 | 6.3 | 35 | 12.5 | 12.5 | 500 | > 500 | 500 | > 500 | > 500 | 500 | > 500 | > 500
Cn1nnnc1SCC1=C(C(=O)[O-])N2C(=O)[C@@H](NC(=O)C(NC(=O)C3CCC(C(=O)[O-])O3)c3ccccc3)[C@H]2SC1.[Na+].[Na+] (mixture of isomers) | 1.6 | 100 | 3.1 | 1.6 | 3.1 | 25 | 3.1 | 3.1 | 63 | 125 | 500 | 125 | 500 | 125 | 250 | 125
Cn1nnnc1SCC1=C(C(=O)[O-])N2C(=O)[C@@H](NC(=O)C(NC(=O)C3CO3)c3ccccc3)[C@H]2SC1.[Na+] (mixture of isomers) | 6.3 | 200 | 6.3 | 3.1 | 12.5 | 45 | 12.5 | 1.6 | 500 | > 500 | > 500 | > 500 | > 500 | > 500 | > 500 | > 500
Cn1nnnc1SCC1=C(C(=O)[O-])N2C(=O)[C@@H](NC(=O)[C@H](NC(=O)[C@H]3O[C@@H]3C(=O)[O-])c3ccccc3)[C@H]2SC1.[Na+].[Na+] (mixture of isomers) | 12.5 | > 200 | 12.5 | 25 | 25 | 150 | 25 | 1.6 |  |  |  |  |  |  |  | 
CC(=O)OCC1=C(C(=O)[O-])N2C(=O)[C@@H](NC(=O)C(NC(=O)C3OC3C(=O)[O-])c3ccccc3)[C@H]2SC1.[Na+].[Na+] (single isomer, unassigned; diastereomer 1) | 0.8 | 100 | 1.6 | 3.1 | 1.6 | 12.5 | 3.1 | 6.3 |  |  |  |  |  |  |  | 
CC(=O)OCC1=C(C(=O)[O-])N2C(=O)[C@@H](NC(=O)C(NC(=O)[C@@H]3O[C@@H]3C(=O)[O-])c3ccccc3)[C@H]2SC1.[Na+].[Na+] (single isomer, unassigned; diastereomer 2) | 6.3 | > 200 | 6.3 | 200 | 12.5 | 72 | 25 | 12.5 |  |  |  |  |  |  |  | 
CC(=O)OCC1=C(C(=O)O)N2C(=O)[C@@H](NC(=O)[C@H](N)c3ccccc3)[C@H]2SC1 [CEPHALOGLYCIN] | 3.1 (≈ 7.65 µM) | > 200 | 3.1 (≈ 7.65 µM) | > 200 | 3.1 (≈ 7.65 µM) |  | 50 (≈ 123 µM) | 3.1 (≈ 7.65 µM) |  |  |  |  |  |  |  | 
CC(=O)OCC1=C(C(=O)O)N2C(=O)[C@@H](NC(=O)Cc3cccs3)[C@H]2SC1 [CEPHALOTHIN] | 1.6 (≈ 4.04 µM) | > 200 | 0.8 (≈ 2.02 µM) | > 200 | 3.1 (≈ 7.82 µM) | 50 | 12.5 (≈ 31.5 µM) | 0.2 (≈ 0.504 µM) |  |  |  |  |  |  |  | 
